According to ChEMBL document CHEMBL3045564, “Synthesis of photosynthesis-inhibiting nostoclide analogues” (J Agric Food Chem, 2008):
Activity calls are given as the source filed them. The calls are words filed in the database; no cut-off is given here.

Assays:
[1] = test system: Spinacia oleracea; assay: Inhibition of photosynthesis in isolated Spinacia oleracea (spinach) chloroplasts assessed as reduction in light-driven ferricyanide reduction at 5 uM; assay type: functional
Procedure, shortened: (§1)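 Thylakoid membranes from market spinach leaves, homogenized in ice-cold Tricine-NaOH pH 8.0 with NaCl, MgCl2 and 0.4 M sucrose. Osmotically swollen, kept on ice in the dark. Portions with 20 μg chlorophyll incubated at 24 °C with 1 mM K3Fe(CN)6. Run under saturating light (800 μmol m⁻² s⁻¹), A420 read every 30 s for 10 min. Triplicate; percent inhibition versus untreated controls.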

[2] = test system: Spinacia oleracea; assay: Inhibition of photosynthesis in isolated Spinacia oleracea (spinach) chloroplasts assessed as reduction in light-driven ferricyanide reduction at 10 uM; assay type: functional; procedure, shortened: as §1

SMILES	inhibition [1]	inhibition [2]
COc1ccc(/C=C2/C=C(Cc3ccccc3)C(=O)O2)cc1O	inactive	inactive
O=C1O/C(=C\c2ccc(C(F)(F)F)cc2)C=C1Cc1ccccc1	34%	55.5%
COc1ccc(OC)c(/C=C2/C=C(Cc3ccccc3)C(=O)O2)c1	30.3%	43.5%
N#Cc1ccc(/C=C2/C=C(Cc3ccccc3)C(=O)O2)cc1	inactive	inactive
COc1cc(OC)c(/C=C2\C=C(Cc3ccccc3)C(=O)O2)c(OC)c1	25.2%	43.6%
CN(C)c1cccc(/C=C2/C=C(Cc3ccccc3)C(=O)O2)c1	10.9%	38.6%
O=C1O/C(=C\c2ccccc2Cl)C=C1Cc1ccccc1	19.4%	30.8%
O=C1O/C(=C\c2cccc(Br)c2)C=C1Cc1ccccc1	13.8%	22.6%
O=C1O/C(=C\c2ccccc2Br)C=C1Cc1ccccc1	inactive	21.8%
O=C1O/C(=C\c2ccc(Br)cc2)C=C1Cc1ccccc1	inactive	inactive
CN(C)c1ccc(/C=C2/C=C(Cc3ccccc3)C(=O)O2)cc1	5.7%	7.1%
O=C1O/C(=C\c2ccccc2)C=C1Cc1ccccc1	12.7%	29.2%
O=C1O/C(=C\c2ccc([N+](=O)[O-])cc2)C=C1Cc1ccccc1	49.8%	57.8%
O=C1O/C(=C\c2cccc(O)c2)C=C1Cc1ccccc1	inactive	6.9%
O=C1O/C(=C\c2ccc(O)cc2)C=C1Cc1ccccc1	inactive	6.5%
O=C1O/C(=C\c2c(F)c(F)c(F)c(F)c2F)C=C1Cc1ccccc1	inactive	6.6%
O=C1O/C(=C\c2ccccc2F)C=C1Cc1ccccc1	24.5%	49.5%

SMILES	inhibition [1]	inhibition [2]
O=C1O/C(=C\c2ccccc2C(F)(F)F)C=C1Cc1ccccc1	23.3%	44.9%
Cc1ccc(/C=C2/C=C(Cc3ccccc3)C(=O)O2)cc1	inactive	8%
O=C1O/C(=C\c2ccc(F)cc2)C=C1Cc1ccccc1	9.2%	25.6%
Cc1cccc(/C=C2/C=C(Cc3ccccc3)C(=O)O2)c1	8%	16.7%
O=C1O/C(=C\c2cccc([N+](=O)[O-])c2)C=C1Cc1ccccc1	30%	39.5%
O=C1O/C(=C\c2cccc(F)c2)C=C1Cc1ccccc1	9.5%	28.8%
CN(C)C(=O)Nc1ccc(Cl)c(Cl)c1	93.2%	95.1%
N#Cc1cccc(/C=C2/C=C(Cc3ccccc3)C(=O)O2)c1	inactive	inactive
O=C1O/C(=C\c2ccc(-c3ccccc3)cc2)C=C1Cc1ccccc1	inactive	inactive
CN(C)c1ccc(/C=C2/C=C(Cc3ccccc3)C(=O)O2)c(Cl)c1	13.8%	25.4%
O=C1O/C(=C\c2cccc(C(F)(F)F)c2)C=C1Cc1ccccc1	27.3%	49.9%
O=C1O/C(=C\c2ccccc2O)C=C1Cc1ccccc1	inactive	inactive
CCc1ccc(/C=C2/C=C(Cc3ccccc3)C(=O)O2)cc1	40.6%	50.7%
O=C1O/C(=C\c2ccc(Cl)cc2)C=C1Cc1ccccc1	inactive	5.8%
O=C1O/C(=C\c2cccc(Cl)c2)C=C1Cc1ccccc1	5.8%	20.3%
Cc1ccccc1/C=C1/C=C(Cc2ccccc2)C(=O)O1	16.7%	26%
COc1ccc(/C=C2/C=C(Cc3ccccc3)C(=O)O2)cc1	8.5%	15%
